Compounds with a hit are over-represented: about 1.3% of the library has one in this group of screens.
Tn6 DDE FP – DD(E)-Tn6 binding inhibition, primary FP screen. 370,000 compounds, 0.21% hits. P02675. Fibrin DD(E) TRITC-Tn6 fluorescence polarization displacement. AID 720509. inhibition, % at 8.3 µM;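 active means inhibition above a per-campaign cutoff: mean of compounds within control limits plus 3 SD, cut at about 15% in these data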;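 further: 0% = median of all compound wells on the plate and 100% = blocking peptide control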
Target sequence (P02675 whole entry, looked up): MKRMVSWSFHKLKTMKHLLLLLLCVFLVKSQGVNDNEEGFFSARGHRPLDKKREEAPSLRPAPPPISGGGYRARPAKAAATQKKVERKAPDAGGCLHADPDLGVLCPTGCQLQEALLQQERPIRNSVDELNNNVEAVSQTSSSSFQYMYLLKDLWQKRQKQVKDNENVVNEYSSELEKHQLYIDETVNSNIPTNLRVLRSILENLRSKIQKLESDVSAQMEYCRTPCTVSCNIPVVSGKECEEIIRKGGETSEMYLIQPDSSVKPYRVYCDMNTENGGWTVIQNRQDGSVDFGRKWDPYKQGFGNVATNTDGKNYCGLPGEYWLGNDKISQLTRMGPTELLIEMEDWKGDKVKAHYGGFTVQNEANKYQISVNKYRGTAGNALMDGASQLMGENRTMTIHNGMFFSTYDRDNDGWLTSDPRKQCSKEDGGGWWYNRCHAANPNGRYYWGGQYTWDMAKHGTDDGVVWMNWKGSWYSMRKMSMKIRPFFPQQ
DDE Tn7 FP inh – disrupts Tn7 cyclic peptide binding to fibrin D-Dimer-E complex | P02675 | FP displacement of FITC-Tn7 peptide from fibrin DD(E); 0% = median of compound wells per plate | inhibition, % at 8.3 µM | 370,000 compounds, 0.13% hits | AID 720508;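 active means inhibition above the mean of compounds falling within the control limits plus 3 SD of them, cut at about 14% in these data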;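 further: 0% = plate median of compound wells and 100% = 10 µM Aha-Tn7 peptide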
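Also added: labelled Tn7 tracer, 0.1 µM; Assay system: human fibrin DD(E) protein; Amount: 2 µM fibrin DD(E); Schedule: 10 min compound pre-incubation, 3 h probe incubation at room temperature; Repeats: one replicate per compound; Read-out basis: percent inhibition; Measured by: fluorescence polarization of the labelled Tn7 tracer.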
aDG glyco act – increases alpha dystroglycan glycosylation; Pro5-aDG cells, alpha-DG glycosylation AlphaScreen (IIH6); 0% Pro5, 100% B10-LARGE cell signal; activation, % at 10 µM; 360,000 compounds, 0.22% hits; AID 624168;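 active means activation of at least 8% versus controls, or a plate z-score of at least 8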;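 further: Pro5 are CHO cells carrying HIG-tagged alpha-DG that lacks glycosylation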
NRP1-CendR mod – NRP-1/CendR interaction modulation | O14786 | FAM-RPARPAR peptide binding to NRP-1, fluorescence polarization | inhibition, % at 25 µM | 360,000 compounds, 0.85% hits | AID 602438;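 active means inhibition or corrected inhibition above about 18%, plus a signal ratio from 0.5 to 1.5, limit read from the data, passing the limit was not always enough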
* marks the source's active call; other numbers are inactive results; . = no result given.

SMILES	Tn6 DDE FP	DDE Tn7 FP inh	aDG glyco act	NRP1-CendR mod
COc1ccccc1C=NNc1ccc([N+](=O)[O-])cn1	1.8	0.6	0.2	24.1*
CC(=O)NS(=O)(=O)c1ccc(N=NN2CCOCC2)cc1	-1.9	-2.4	0.0	27.1*
Cc1ccc(NC(=O)CN(C)C(=O)c2cccc(S(=O)(=O)NCc3ccco3)c2)cc1	3.7	-2.3	0.0	5.4
O=C1C=C(c2cccc3c2Oc2ccccc2S3)C[C@@H](c2ccc3c(c2)OCO3)C1	1.9	8.2	.	.
O=C(Cc1ccccc1)N1CCN=C1SCc1ccc([N+](=O)[O-])cc1	7.1	4.0	0.1	-9.6
CCc1nc2c(OCc3ccc(C#N)cc3)cccn2c1N(C)C(=O)c1cccs1	-3.0	-13.9	0.3	4.5
Cc1ccc(Cl)cc1-c1cc(C(=O)NCc2cc(C(F)(F)F)cc(C(F)(F)F)c2)[nH]n1	-9.4	-7.7	-0.1	3.4
CCN(CC(=O)Nc1ccc(OC)c(OC)c1)S(=O)(=O)c1ccc(C)cc1	-4.7	1.0	0.7	-1.8
CC(=O)CC[C@H]1CC[C@]2(CCCN(C(=O)c3ccccc3)C2)O1	10.3	3.1	.	.
OCC1CCCN(C(=S)Nc2ccc(Nc3ccccc3)cc2)C1 (configuration not stated)	1.1	5.2	0.7	33.0*
O=C(Nc1ccc(F)cc1)c1cc(S(=O)(=O)Nc2ccc(F)cc2)cs1	4.5	-1.9	0.1	26.4*
COC(=O)CCc1c(C)[nH]c(C(=O)OCc2ccccc2)c1C	0.1	6.7	0.2	19.5*
O=c1cc(Nc2ccc3c(c2)OCCO3)[nH]c(=O)n1C1CCCCC1	-2.1	-7.4	-0.3	-3.1
CCc1ccccc1NC(=O)NCc1ccccn1	-0.8	2.5	0.3	-1.2
Cc1ccc(CNC(=O)CN(C(=O)C2(C)CC(=O)N=C3C=CC=CN32)c2ccccc2)cc1 (configuration not stated)	-1.8	2.5	0.3	6.4
Cc1ccc(C(=O)N/C(=C\c2cn(C)c3ccccc23)C(=O)NCCCN2CCOCC2)cc1	-1.3	-1.4	0.0	-5.2
COCc1n[nH]c(=S)n1-c1ccccc1	1.9	3.5	-0.3	11.9
CSCCC(NC(=O)c1ccc(Cl)cc1Cl)C(=O)NCc1ccccn1 (configuration not stated)	5.4	2.7	0.0	-1.8
COc1ccc(CCNC(=O)C2CC2)cc1OC	-4.0	0.9	0.2	7.0
COc1cc(C2CC(=O)Oc3c(C(CCN4CCCC(C)C4)c4ccc(N(C)C)cc4)c(OC)cc(OC)c32)cc(OC)c1OC (configuration not stated)	-5.7	-1.2	0.0	25.4*
Cc1cccc(NC(=O)c2c([N+](=O)[O-])cnn2C)c1	-6.9	2.1	0.0	17.0
CCOC(=O)C1=CCN(S(=O)(=O)c2cccc(Cl)c2)C1c1cccc(Br)c1 (configuration not stated)	0.9	9.2	.	.
COCCn1c(-c2ccc(OC)cc2)cnc1SCC(=O)Nc1cccc2ccccc12	8.0	-9.1	0.7	25.5*
CCc1ccccc1NC(=O)c1ccc(CN2CCC(Cc3ccccc3)CC2)cc1	8.7	-1.6	1.6	31.8*
Cc1ccc(C2CN(C)C3(C(=O)Nc4ccccc43)C23COc2ccccc2C3=O)cc1 (configuration not stated)	-2.4	3.6	0.0	40.3*
SMILES	Tn6 DDE FP	DDE Tn7 FP inh	aDG glyco act	NRP1-CendR mod
Cc1ccc(-n2c(-c3ccco3)nc3c(cnn3-c3ccc(C)cc3)c2=O)cc1	0.6	-6.4	-0.2	35.3*
CCn1c2ccccc2c2cc(NC(=O)COC(=O)c3cc(F)ccc3F)ccc21	-2.8	5.5	.	.
N#CCCCc1cn(-c2cccc(-c3noc4c3C(=O)N(CC(=O)N3CCOCC3)CC4)c2)nn1	2.2	-5.5	.	.
O=C(COc1ccc(Br)cc1CO)Nc1ccc(S(=O)(=O)N2CCCCC2)cc1	-2.8	0.5	0.1	25.4*
CN(Cc1ccc(F)cc1)C(=O)c1cccc(OC2CCN(C3CCCC3)CC2)c1	3.1	4.9	-0.1	26.1*
CCCCOc1ccc(C(=O)N/C(=C/C=C/c2ccccc2)C(=O)NCCCO)cc1	-1.0	3.8	-0.1	22.0*
CC(=O)NS(=O)(=O)c1ccc(NC(=O)C(C)NS(=O)(=O)/C=C/c2ccccc2)cc1 (configuration not stated)	-0.5	-3.3	-0.3	19.8*
CCc1ccc([C@@H]2C[C@H]3[C@@H](CN2S(=O)(=O)c2ccc(C)cc2)C(=O)C[C@@H](c2ccc(Cl)cc2)N3S(=O)(=O)c2ccc(C)cc2)cc1	-6.8	-8.6	-0.4	0.3
COCCCNC(=O)C[C@@H]1C[C@@]2(C(=O)OC)CC(C)(C)CC=C2N(Cc2cccc3ccccc23)C1=O	-4.5	-1.5	0.0	23.7*
Cc1ccc(C(=O)NC(Cc2cccc(F)c2)C(=O)O)cc1 (configuration not stated)	4.7	-7.2	0.2	-1.9
C[C@H](NC(=O)c1nc[nH]c1C(=O)N1CCN(C(=O)OC(C)(C)C)CC1)c1ccccc1	-1.1	-0.3	0.2	18.4
Cc1nn(CCO)c(N)c1C1(O)C(=O)Nc2c(Cl)cc(Cl)cc21 (configuration not stated)	-0.2	-5.5	1.6	24.4*
CN(C)c1cc(N/N=C\c2ccccc2)nc(N(C)C)n1	3.9	2.0	-0.6	35.4*
CC1CCCCN1S(=O)(=O)c1ccc(N(C(=O)c2cnccn2)C(C(=O)NC2CCCCC2)c2cccs2)cc1 (configuration not stated)	-5.3	3.4	-0.1	28.4*
COc1ccccc1NC(=O)N(Cc1ccco1)Cc1cc2c(C)ccc(C)c2[nH]c1=O	0.4	0.5	0.0	11.8
CC1(C)CC(=O)c2cnc(N3CCc4ccccc43)nc2C1	-2.1	1.1	0.0	27.5*
NS(=O)(=O)c1ccc(CNC(=S)NCc2ccc(F)cc2)cc1	-8.9	1.3	0.1	25.1*
COc1cccc(-c2cc3onc(-c4ccccc4)c3c(=O)n2C)c1	-3.2	-6.8	0.8	17.9*
O=C(NCc1ccc(F)cc1)c1cnc(-c2ccccn2)nc1C(F)(F)F	-1.9	1.4	0.4	28.7*
COc1cccc(C(=O)Nc2ccc(C3CC3(Cl)Cl)cc2)c1 (configuration not stated)	-10.4	2.8	2.2	20.6*
Fc1ccccc1NC(=S)Nc1cccc2cnccc12	2.9	-2.0	1.8	44.0*
C[C@H](CO)N1C[C@H](C)[C@@H](CN(C)C(=O)Nc2ccc(C(F)(F)F)cc2)Oc2c(NS(=O)(=O)c3ccccc3)cccc2C1=O	-7.0	3.4	0.1	36.2*
O=C(Cn1ccc(NC(=O)OCc2ccccc2)nc1=O)NCCCn1ccnc1	-4.6	-7.9	-0.2	32.9*
CCOc1ccccc1OCC(=O)NN1Cc2ccccc2C1=N	5.4	-3.0	-0.1	19.1*
CC1CCN(c2c3c(nc4ncnn24)CCCC3)CC1	-0.9	-4.3	.	.
